Assay [1] can be described thus: reducers of endogenous Her2 protein level, primary screen, SKBR3 breast tumor cells, AlphaScreen, ATP viability (AID 461;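 active = Her2 level under about 52% in both replicate screens, with viability over 70% of control, limit read from the data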;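 for Her2 level: lower value means less Her2 protein in the cells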;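 for viability: percent of carrier control wells set as 100% viability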). Conditions: 18-24 h, measured here: SKBR3 viability, ATP luminescence, at 10 µM.
The target of assay [2] is Receptor tyrosine-protein kinase erbB-2 (Homo sapiens) (UniProt P04626). Described as above. Conditions: 18-24 h, at 10 µM, stronger effect = lower value.
Sequence of Receptor tyrosine-protein kinase erbB-2 (Homo sapiens) (P04626 whole entry, looked up): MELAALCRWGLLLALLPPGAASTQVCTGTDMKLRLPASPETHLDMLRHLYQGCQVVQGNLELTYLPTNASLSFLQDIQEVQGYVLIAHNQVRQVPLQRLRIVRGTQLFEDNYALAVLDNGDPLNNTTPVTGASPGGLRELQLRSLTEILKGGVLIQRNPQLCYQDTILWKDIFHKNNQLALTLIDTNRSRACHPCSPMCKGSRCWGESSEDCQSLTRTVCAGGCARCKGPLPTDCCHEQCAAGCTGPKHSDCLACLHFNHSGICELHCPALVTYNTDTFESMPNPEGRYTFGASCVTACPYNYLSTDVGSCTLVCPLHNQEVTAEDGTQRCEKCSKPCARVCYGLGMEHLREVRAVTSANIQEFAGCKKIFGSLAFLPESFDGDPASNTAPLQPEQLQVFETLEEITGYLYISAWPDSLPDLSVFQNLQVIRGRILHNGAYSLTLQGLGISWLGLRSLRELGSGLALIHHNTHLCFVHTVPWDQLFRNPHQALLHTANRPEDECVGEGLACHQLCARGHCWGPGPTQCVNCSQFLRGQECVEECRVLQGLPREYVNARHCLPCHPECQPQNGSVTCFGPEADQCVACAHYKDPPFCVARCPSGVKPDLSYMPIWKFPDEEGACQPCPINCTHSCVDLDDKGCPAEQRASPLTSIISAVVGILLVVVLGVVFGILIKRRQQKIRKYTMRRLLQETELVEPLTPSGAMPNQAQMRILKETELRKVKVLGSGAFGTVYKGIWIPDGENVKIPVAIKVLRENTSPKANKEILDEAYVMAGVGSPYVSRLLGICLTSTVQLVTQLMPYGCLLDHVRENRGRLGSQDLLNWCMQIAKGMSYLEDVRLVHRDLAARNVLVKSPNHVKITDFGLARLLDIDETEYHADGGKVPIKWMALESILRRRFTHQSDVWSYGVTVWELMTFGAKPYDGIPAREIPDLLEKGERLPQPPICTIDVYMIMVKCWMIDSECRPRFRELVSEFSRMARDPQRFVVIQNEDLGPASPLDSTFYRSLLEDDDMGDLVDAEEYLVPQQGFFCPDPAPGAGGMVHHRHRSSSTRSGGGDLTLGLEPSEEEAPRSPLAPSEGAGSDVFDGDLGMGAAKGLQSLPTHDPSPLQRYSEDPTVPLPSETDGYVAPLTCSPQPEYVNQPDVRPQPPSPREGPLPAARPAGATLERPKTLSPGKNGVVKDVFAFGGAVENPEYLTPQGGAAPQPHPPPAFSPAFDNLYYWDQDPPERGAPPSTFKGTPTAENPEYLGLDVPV
Assay [3] in a line: SK-BR-3 cell growth inhibitors, pilot screen, 24 h, human (AID 572).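 Note: compound exposure lasted between 18 and 24 h rather than exactly 24 h; 100% = carrier-treated control wells.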 The following applies: SK-BR-3 viability, CellTiter-Glo luminescence, at 10 µM, stronger effect = lower value.
Assay [4] can be described thus: HUVEC growth inhibition – cell-based, human, primary screen (AID 575;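 active = viability at or below 30% in both replicate assays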;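 note: 100% = median of untreated cell wells with 0.1% DMSO on each plate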). The following applies: HUVEC proliferation, CellTiter-Glo luminescence, 72 h; at 10 µM; stronger effect = lower value. Put shortly:
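system = HUVEC primary cells | amount = 1250 cells/well | buffer or medium = supplemented EBM, 2% fetal bovine serum | dosing = single-point 10 µM, DMSO 0.1% final | times = 72 h compound incubation | detection = CTG luminescence | read-out = % viability relative to median vehicle-well signal on each plate | control set = vehicle and MePR control wells | format = collagen-coated 384-well format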

Assay [5] is described as follows: growth inhibitors of H69AR lung tumor, primary screen, human, duplicate replicates (AID 580;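 active = viability at or under a set limit in both replicates, limit being median viability minus 3 SD, cut at about 48% in these data, passing the limit was not always enough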;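 note: 100% = mean luminescence of untreated wells and 0% = no signal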). The following applies: H69AR lung tumor cells viability, ATP luminescence, 72 h; at 10 µM; stronger effect = lower value.
Assay [6] is described as follows: reversal of MRP1-mediated doxorubicin resistance, pilot screen, H69AR cells, doxorubicin co-treatment (AID 601;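 active = viability loss from added drug above about 55%, and viability with drug at most 40%, in both replicates, limit read from the data, passing the limit was not always enough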). Conditions: CellTiter-Glo, 72 h, at 10 µM; for differential viability (reversal): stronger effect = higher value.
Assay [7] in a line: 384-well plate pilot, post-Golgi transport modulator project, inhibition of yeast transport mutant growth (AID 636; in the data active = inhibition above about 31%). The following applies: absorbance 615 nm, about 18 h, stronger effect = higher value.
Assay [8] can be described thus: growth suppression of yeast trafficking mutant, preliminary HTS, modulators of trafficking downstream of Golgi apparatus project, 1536-format plate, OD 615 nm (AID 637; in the data active = inhibition above about 30%). Conditions: yeast transport mutant growth, absorbance 615 nm, 18 h; stronger effect = higher value.
Where [9] appears, read: H69AR cells + 2 uM doxorubicin, measured here: viability with 2 uM doxorubicin, stronger effect = lower value.
The mark [10] stands for this setting: H69AR cells, compound alone cytotoxicity.

The text below walks through data of PubChem BioAssay.

Molecules are shown by their SMILES. Activity calls are given as the source filed them.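 Rule for the calls, unless noted: active = viability at or below 10% of carrier control in both of two separate runs; inconclusive = viability at or below 10% in only one of the two runs; inactive = the rest.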

Take `CC(=O)c1cccc(-n2nnnc2SCC(=O)N2CCCC2)c1`: the viability in assay [1] is 93.5%; in assay [3], 93.5% (inactive); in assay [4], 83.1% (inactive); in assay [5], 87.9% (inactive); in assay [6] (setting [9]) it was 90.7%; in assay [6] (setting [10]), 87.9%. In addition, in assay [2], the Her2 level is 88% (inactive). Moreover, the differential viability (reversal) in assay [6] (H69AR cells + 2 uM doxorubicin) was -2.82% (inactive). Moreover, the inhibition in assay [7] was -3.55% (inactive); in assay [8], -7.5% (inactive).

On to `CCCC(=O)Nc1nnc(CC(=O)OCC)s1`, for which the viability is 111% in assay [1]; 111% (inactive) in assay [3]; 113% (inactive) in assay [4]; 88.1% (inactive) in assay [5]; 89% in assay [6] (setting [9]); 88.1% in assay [6] (setting [10]). Further, the Her2 level in assay [2] was 108% (inactive). Besides, in assay [6] (H69AR cells + 2 uM doxorubicin), the differential viability (reversal) is -0.96% (inactive). In addition, the inhibition is -2.21% (inactive) in assay [7] and -7.14% (inactive) in assay [8].

Take `Cn1c(=O)c2c(nc(Br)n2CCSc2ncccn2)n(C)c1=O`: the viability in assay [1] was 98%; in assay [3], 98% (inactive); in assay [4] it was 106% (inactive); in assay [5] it was 103% (inactive); in assay [6] (setting [9]), 81.1%; in assay [6] (setting [10]), 103%. For the same compound, in assay [2], the Her2 level was 114% (inactive). In addition, the differential viability (reversal) in assay [6] (H69AR cells + 2 uM doxorubicin) is 21.7% (inactive). In addition, the inhibition is -1.87% (inactive) in assay [7] and -10.2% (inactive) in assay [8].

On to `CCSc1oc(-c2cccs2)nc1S(=O)(=O)c1ccccc1`, for which the viability in assay [1] is 93.5%; in assay [3], 93.5% (inactive); in assay [4], 59.9% (inactive); in assay [5] it was 82% (inactive); in assay [6] (setting [9]), 76.3%; in assay [6] (setting [10]) it was 82%. Further, the Her2 level in assay [2] was 104% (inactive). Also, the differential viability (reversal) in assay [6] (H69AR cells + 2 uM doxorubicin) was 5.72% (inactive). In addition, the results for the inhibition in assay [7] and in assay [8] were -5.33% (inactive) and 1.83% (inactive), respectively.

As to `CC(=O)c1ccc(NS(=O)(=O)c2ccccc2)cc1`, the viability in assay [1] was 95%; in assay [3], 95% (inactive); in assay [4] it was 91.5% (inactive); in assay [5] it was 98.6% (inactive); in assay [6] (setting [9]), 91.6%; in assay [6] (setting [10]) it was 98.6%. The Her2 level in assay [2] is 137% (inactive). The differential viability (reversal) in assay [6] (H69AR cells + 2 uM doxorubicin) was 7.02% (inactive). Besides, the inhibition in assay [7] was 4.42% (inactive); in assay [8], 5.33% (inactive).

Consider `O=C(COc1ccccc1)Nc1nc2ccccc2[nH]1`, for which the viability was 91.5% in assay [1]; 91.5% (inactive) in assay [3]; 92.5% (inactive) in assay [4]; 91.5% (inactive) in assay [5]; 85.6% in assay [6] (setting [9]); 91.5% in assay [6] (setting [10]). The Her2 level in assay [2] is 93% (inactive). The differential viability (reversal) in assay [6] (H69AR cells + 2 uM doxorubicin) is 5.92% (inactive). The inhibition was -1.04% (inactive) in assay [7] and -3.93% (inactive) in assay [8].

On to `O=C(c1ccccc1-c1ccccc1)N1CCN(c2ccccn2)CC1`, for which the viability in assay [1] was 69.5%; in assay [3], 69.5% (inactive); in assay [4], 58.8% (inactive); in assay [5], 16% (active); in assay [6] (setting [9]), 73.7%; in assay [6] (setting [10]), 16%. Moreover, the Her2 level in assay [2] is 93% (inactive). In addition, the differential viability (reversal) in assay [6] (H69AR cells + 2 uM doxorubicin) was -57.7% (inactive). For the same compound, the inhibition was -6.76% (inactive) in assay [7] and -4.75% (inactive) in assay [8].

Consider `Cc1cc(C)n2nc(SCc3cc(=O)n4ccccc4n3)nc2n1`, for which the viability in assay [1] was 100%; in assay [3], 100% (inactive); in assay [4], 107% (inactive); in assay [5] it was 101% (inactive); in assay [6] (setting [9]), 95.3%; in assay [6] (setting [10]) it was 101%. Moreover, the Her2 level in assay [2] was 72.5% (inactive). Besides, the differential viability (reversal) in assay [6] (H69AR cells + 2 uM doxorubicin) was 5.5% (inactive). Moreover, the results for the inhibition in assay [7] and in assay [8] were -4.47% (inactive) and -1% (inactive), respectively.

Take `O=C(CSc1nnc(Cc2ccccc2)n1C1CCCCC1)N1CCOCC1`: the viability in assay [1] was 92.5%; in assay [3], 92.5% (inactive); in assay [4], 97.9% (inactive); in assay [5], 95.6% (inactive); in assay [6] (setting [9]), 89.2%; in assay [6] (setting [10]), 95.6%. The Her2 level in assay [2] is 110% (inactive). In addition, the differential viability (reversal) in assay [6] (H69AR cells + 2 uM doxorubicin) was 6.44% (inactive). For the same compound, the inhibition was -3.03% (inactive) in assay [7] and -3.97% (inactive) in assay [8].

Consider `CCOC(=O)c1sc(=NC(=O)c2ccc(OC)c(OC)c2)n(C)c1C`, for which the viability in assay [1] is 121%; in assay [3], 121% (inactive); in assay [4], 108% (inactive); in assay [5] it was 65% (inactive); in assay [6] (setting [9]), 71.7%; in assay [6] (setting [10]), 65%. Besides, the Her2 level in assay [2] is 84% (inactive). Also, in assay [6] (H69AR cells + 2 uM doxorubicin), the differential viability (reversal) was -6.65% (inactive). Also, the inhibition in assay [7] is -5.06% (inactive); in assay [8], -0.16% (inactive).

Consider `CCOC(=O)c1ccc(NC(=O)CSc2n[nH]c(-c3ccncc3)n2)cc1`, for which the viability is 87.5% in assay [1]; 87.5% (inactive) in assay [3]; 80% (inactive) in assay [4]; 87.7% (inactive) in assay [5]; 89.4% in assay [6] (setting [9]); 87.7% in assay [6] (setting [10]). For the same compound, the Her2 level in assay [2] was 102% (inactive). In addition, the differential viability (reversal) in assay [6] (H69AR cells + 2 uM doxorubicin) was -1.68% (inactive). The values for the inhibition in assay [7] and in assay [8] were -3.11% (inactive) and 1.27% (inactive), respectively.

`CCN(CC)S(=O)(=O)c1ccc(N2CCCC2)c(C(=O)OCC(=O)/C(C#N)=C(\C)N)c1`: the viability in assay [1] is 91%; in assay [3], 91% (inactive); in assay [4], 66.7% (inactive); in assay [5], 82.6% (inactive); in assay [6] (setting [9]), 93.7%; in assay [6] (setting [10]), 82.6%. Also, the Her2 level in assay [2] is 92.5% (inactive). Further, in assay [6] (H69AR cells + 2 uM doxorubicin), the differential viability (reversal) was -11.1% (inactive). The values for the inhibition in assay [7] and in assay [8] were -6.4% (inactive) and 1.97% (inactive), respectively.

As for `C=CCOC(=O)C1=C(C)OC(N)=C(C#N)C1c1ccc2c(c1)OCO2` (stereo not given), the viability in assay [1] is 107%; in assay [3] it was 107% (inactive); in assay [4] it was 98.2% (inactive); in assay [5], 94.5% (inactive); in assay [6] (setting [9]), 86.9%; in assay [6] (setting [10]) it was 94.5%. Besides, the Her2 level in assay [2] is 90.5% (inactive). For the same compound, the differential viability (reversal) in assay [6] (H69AR cells + 2 uM doxorubicin) was 7.53% (inactive). The inhibition in assay [7] is -4.32% (inactive); in assay [8], -4.44% (inactive).

As for `NC(=O)NC(=O)CSc1cccc(C(F)(F)F)c1`, the viability in assay [1] is 138%; in assay [3], 138% (inactive); in assay [4], 90.1% (inactive); in assay [5], 88.2% (inactive); in assay [6] (setting [9]), 87.2%; in assay [6] (setting [10]), 88.2%. Also, the Her2 level in assay [2] was 94.5% (inactive). In addition, the differential viability (reversal) in assay [6] (H69AR cells + 2 uM doxorubicin) was 1.01% (inactive). Besides, the figures for the inhibition in assay [7] and in assay [8] were -8.63% (inactive) and 2.22% (inactive), respectively.

With `CCOc1ccccc1NS(=O)(=O)c1c(C)noc1C`, the viability in assay [1] was 97.5%; in assay [3] it was 97.5% (inactive); in assay [4], 91.3% (inactive); in assay [5] it was 109% (inactive); in assay [6] (setting [9]), 92.1%; in assay [6] (setting [10]), 109%. Besides, the Her2 level in assay [2] is 93.5% (inactive). For the same compound, the differential viability (reversal) in assay [6] (H69AR cells + 2 uM doxorubicin) is 16.6% (inactive). The inhibition in assay [7] was -3.42% (inactive); in assay [8], -0.95% (inactive).

In the case of `COCCn1c(C)cc(C(=O)COC(=O)CCN2C(=O)c3ccccc3C2=O)c1C`, the viability is 94.5% in assay [1]; 94.5% (inactive) in assay [3]; 97.9% (inactive) in assay [4]; 96.6% (inactive) in assay [5]; 91.1% in assay [6] (setting [9]); 96.6% in assay [6] (setting [10]). Besides, the Her2 level in assay [2] was 98.5% (inactive). Further, the differential viability (reversal) in assay [6] (H69AR cells + 2 uM doxorubicin) is 5.55% (inactive). In addition, the inhibition in assay [7] is -5.33% (inactive); in assay [8], 0.65% (inactive).
